{"source": "ChEMBL document CHEMBL2150922", "about": "“A sulfoximine-based inhibitor of human asparagine synthetase kills L-asparaginase-resistant leukemia cells” (Bioorg Med Chem, 2012)", "key": {"[1]": {"biological_target": "T1, Asparagine synthetase [glutamine-hydrolyzing] (Homo sapiens, UniProt P08243)", "T1 sequence (P08243 whole entry)": "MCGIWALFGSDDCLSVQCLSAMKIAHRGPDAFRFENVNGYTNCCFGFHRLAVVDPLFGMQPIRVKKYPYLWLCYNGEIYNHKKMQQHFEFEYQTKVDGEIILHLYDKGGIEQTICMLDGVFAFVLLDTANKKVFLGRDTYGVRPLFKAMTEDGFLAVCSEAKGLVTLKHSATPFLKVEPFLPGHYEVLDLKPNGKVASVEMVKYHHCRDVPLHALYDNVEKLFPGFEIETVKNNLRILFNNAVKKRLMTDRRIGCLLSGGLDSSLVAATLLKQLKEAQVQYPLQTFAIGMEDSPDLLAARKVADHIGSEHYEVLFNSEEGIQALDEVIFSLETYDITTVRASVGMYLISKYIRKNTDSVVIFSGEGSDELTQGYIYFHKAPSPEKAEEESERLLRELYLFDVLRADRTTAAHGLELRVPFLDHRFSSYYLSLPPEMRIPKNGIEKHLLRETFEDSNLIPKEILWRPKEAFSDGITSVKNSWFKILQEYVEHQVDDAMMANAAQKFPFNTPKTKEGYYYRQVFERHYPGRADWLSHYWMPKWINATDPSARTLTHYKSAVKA", "test": "Inhibition of human recombinant ASNS expressed in Sf9 cells assessed as initial inhibition constant for glutamine dependent production of inorganic pyrophosphate by spectrophotometry analysis"}, "[2]": {"biological_target": "T1, Asparagine synthetase [glutamine-hydrolyzing]", "test": "Inhibition of human recombinant ASNS expressed in Sf9 cells assessed as assessed as initial inhibition constant for ammonia dependent production of inorganic pyrophosphate by spectrophotometry analysis", "how_it_was_run": "(§1)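 PPi formation was coupled to NADH loss at 340 nm over 20 min. Progress curves at fixed inhibitor levels were fitted, and Ki was taken from k versus [I] with Ka 0.1 mM. Duplicates.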"}, "[3]": {"biological_target": "T1, Asparagine synthetase [glutamine-hydrolyzing]", "test": "Inhibition of human recombinant ASNS expressed in Sf9 cells assessed as overall inhibition constant for glutamine dependent production of inorganic pyrophosphate by spectrophotometry analysis"}, "[4]": {"biological_target": "T1, Asparagine synthetase [glutamine-hydrolyzing]", "test": "Inhibition of human recombinant ASNS expressed in Sf9 cells assessed as assessed as overall inhibition constant for ammonia dependent production of inorganic pyrophosphate by spectrophotometry analysis", "how_it_was_run": "as §1"}, "[5]": {"test_system": "MOLT-4", "test": "Cytotoxicity against human ASNase-resistant MOLT4 cells assessed as cell viability at 0.06 mM after 48 hrs by MTS assay in absence of ASNase", "format": "functional, cell-based", "how_it_was_run": "(§2)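 MOLT-4R cells grown in RPMI 1640 with 10% heat-inactivated FBS and penicillin-streptomycin at 37°C under 5% CO2. Cells were exposed to 10-1000 µM inhibitor, with or without 1 U/mL ASNase, for 48 h. Read-out was MTS at 490 nm, as titer relative to untreated cells at t=0; mean ± SD of triplicates.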"}, "[6]": {"test_system": "MOLT-4", "test": "Cytotoxicity against human ASNase-sensitive MOLT4 cells assessed as cell viability at 130 uM after 48 hrs by MTS assay", "format": "functional, cell-based", "how_it_was_run": "(§3)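 The ASNase-sensitive MOLT-4S line was kept in RPMI 1640 with 10% heat-inactivated FBS and penicillin-streptomycin at 37°C, 5% CO2. They were incubated 48 h with 10-1000 µM compound and no ASNase. Viability was measured by MTS (OD 490) relative to t=0 cell number; mean ± SD of triplicates.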"}, "[7]": {"test_system": "MOLT-4", "test": "Cytotoxicity against human ASNase-resistant MOLT4 cells assessed as cell viability at 250 uM after 48 hrs by MTS assay in presence of ASNase", "format": "functional, cell-based", "how_it_was_run": "as §2"}, "[8]": {"test_system": "MOLT-4", "test": "Cytotoxicity against human ASNase-resistant MOLT4 cells assessed as cell viability at 130 uM after 48 hrs by MTS assay in presence of ASNase", "format": "functional, cell-based", "how_it_was_run": "as §2"}, "[9]": {"test_system": "MOLT-4", "test": "Cytotoxicity against human ASNase-resistant MOLT4 cells assessed as cell viability after 48 hrs by MTS assay in absence of ASNase", "format": "functional, cell-based", "how_it_was_run": "as §2"}, "[10]": {"test_system": "MOLT-4", "test": "Cytotoxicity against human ASNase-resistant MOLT4 cells assessed as cell viability at 0.13 mM after 48 hrs by MTS assay in absence of ASNase", "format": "functional, cell-based", "how_it_was_run": "as §2"}, "[11]": {"test_system": "MOLT-4", "test": "Cytotoxicity against human ASNase-sensitive MOLT4 cells assessed as cell viability at 250 to 500 uM after 48 hrs by MTS assay", "format": "functional, cell-based", "how_it_was_run": "as §3"}, "[12]": {"test_system": "MOLT-4", "test": "Cytotoxicity against human ASNase-resistant MOLT4 cells assessed as cell viability at 0.06 mM after 48 hrs by MTS assay in presence of ASNase", "format": "functional, cell-based", "how_it_was_run": "as §2"}, "[13]": {"test_system": "MOLT-4", "test": "Cytotoxicity against human ASNase-resistant MOLT4 cells assessed as cell viability at >500 uM after 48 hrs by MTS assay in absence of ASNase"}, "[14]": {"test_system": "MOLT-4", "test": "Cytotoxicity against human ASNase-resistant MOLT4 cells assessed as cell viability after 48 hrs by MTS assay in absence of ASNase relative to sulfoximine 1"}}, "note": "Active and inactive are the calls of the source. The rule behind the calls is not given here.", "data": [{"smiles": "C[S+]([O-])(CCC(=O)O)=NP(=O)(O)OC[C@H]1O[C@@H](n2cnc3c(N)ncnc32)[C@H](O)[C@@H]1O", "note": "(mixture of isomers)", "values": [{"measurement": "Ki", "setting": "[1]", "value": 4500, "unit": "nM"}, {"measurement": "Ki", "setting": "[2]", "value": 3040, "unit": "nM"}, {"measurement": "Ki", "setting": "[3]", "value": 840, "unit": "nM"}, {"measurement": "Ki", "setting": "[4]", "value": 310, "unit": "nM"}]}, {"smiles": "C[S+]([O-])(C[C@H](N)C(=O)O)=NP(=O)(O)OC[C@H]1O[C@@H](n2cnc3c(N)ncnc32)[C@H](O)[C@@H]1O", "note": "(mixture of isomers)", "values": [{"measurement": "Ki", "setting": "[1]", "value": 1000, "unit": "nM"}, {"measurement": "Ki", "setting": "[2]", "value": 280, "unit": "nM"}, {"measurement": "Ki", "setting": "[3]", "value": 24, "unit": "nM"}, {"measurement": "Ki", "setting": "[4]", "value": 2.5, "unit": "nM"}]}, {"smiles": "C[S+]([O-])(CCN)=NP(=O)(O)OC[C@H]1O[C@@H](n2cnc3c(N)ncnc32)[C@H](O)[C@@H]1O", "note": "(mixture of isomers)", "values": [{"measurement": "Activity", "setting": "[5]", "value": "inactive"}, {"measurement": "Activity", "setting": "[6]", "value": "Active"}, {"measurement": "Ki", "setting": "[1]", "value": 490, "unit": "nM"}, {"measurement": "Ki", "setting": "[2]", "value": 450, "unit": "nM"}, {"measurement": "Activity", "setting": "[7]", "value": "Active"}, {"measurement": "Activity", "setting": "[8]", "value": "Active"}, {"measurement": "Activity", "setting": "[9]", "value": "Dose-dependent effect"}, {"measurement": "Activity", "setting": "[10]", "value": "Active"}, {"measurement": "Activity", "setting": "[11]", "value": "Active"}, {"measurement": "Ki", "setting": "[3]", "value": 8, "unit": "nM"}, {"measurement": "Ki", "setting": "[4]", "value": 33, "unit": "nM"}, {"measurement": "Activity", "setting": "[12]", "value": "inactive"}, {"measurement": "Activity", "setting": "[13]", "value": "Active"}, {"measurement": "fold change (FC)", "setting": "[14]", "value": 7}]}]}
